Laboratory results from ChEMBL document CHEMBL2331212 (Bioorg Med Chem, 2013).
Several values for one entry are separate records, joined by “and”; a condition that tells them apart may be missing. Equal values may be shown once. Activity calls are given as the source filed them. The rule behind the calls is not given here.

What was measured:
[1] = molecular target: T1, D(4) dopamine receptor (Homo sapiens) (UniProt P21917); test: Partial agonist activity at human D4.4 receptor expressed in CHO cells assessed as inhibition of forskolin-stimulated cAMP accumulation after 20 mins by luminescence assay relative to quinpirole; assay type: functional, cell-based
T1 sequence (whole entry): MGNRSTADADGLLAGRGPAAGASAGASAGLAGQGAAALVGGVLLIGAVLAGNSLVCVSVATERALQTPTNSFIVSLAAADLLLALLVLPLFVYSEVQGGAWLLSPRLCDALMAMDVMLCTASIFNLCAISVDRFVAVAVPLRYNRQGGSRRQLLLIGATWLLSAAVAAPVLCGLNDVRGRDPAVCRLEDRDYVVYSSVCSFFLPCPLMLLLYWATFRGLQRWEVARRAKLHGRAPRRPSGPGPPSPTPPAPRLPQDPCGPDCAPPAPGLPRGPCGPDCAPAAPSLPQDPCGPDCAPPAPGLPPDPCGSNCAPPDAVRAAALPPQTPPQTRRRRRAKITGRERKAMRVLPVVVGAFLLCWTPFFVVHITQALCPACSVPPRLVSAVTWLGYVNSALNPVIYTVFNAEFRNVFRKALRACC
Method in brief: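 CHO cells expressing D4.4 were seeded 24 h ahead at 10,000 cells/well and washed with Krebs Ringer buffer, pH 7.4. Cells were exposed to graded compound concentrations with forskolin for 20 min at 25 °C. cAMP was read by cAMP-Glo luminescence, a PKA–luciferase readout. Quinpirole served as the reference full agonist. EC50 and Emax were taken from at least three experiments, each in triplicate.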

D(3) dopamine receptor = D(3) dopamine receptor (Homo sapiens, UniProt P35462); test: Displacement of [3H]spiperone from human dopamine D3 receptor expressed in CHO cells; assay type: cell-based
[2] = molecular target: T1, D(4) dopamine receptor (Homo sapiens); test: Antagonist activity at human D4.4 receptor expressed in CHO cells assessed as inhibition of quinpirole-induced reduction in cAMP accumulation after 20 mins by luminescence assay; assay type: functional, cell-based
D(1A) dopamine receptor = D(1A) dopamine receptor (Bos taurus, UniProt Q95136); test: Displacement of [3H]SCH23390 from dopamine D1 receptor in bovine striatum
Method in brief: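 Bovine striatal homogenate was incubated with [3H]SCH 23390 and test compounds under the same binding conditions as the D2-family assays. Competition curves were fitted by sigmoid non-linear regression with logEC50 and Hill coefficient free. EC50 was converted to Ki by Cheng–Prusoff. Each experiment was run in triplicate.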

D(2) dopamine receptor [3] = molecular target: T2, D(2) dopamine receptor (Homo sapiens, UniProt P14416); test: Displacement of [3H]spiperone from human dopamine D2short receptor expressed in CHO cells; assay type: cell-based
D(4) dopamine receptor = molecular target: T3, D(4) dopamine receptor (Homo sapiens, UniProt P21917); test: Displacement of [3H]spiperone from human dopamine D4.4 receptor expressed in CHO cells; assay type: cell-based
T3 sequence (P21917 whole entry): T1 sequence (whole entry)

D(2) dopamine receptor [4] = molecular target: T2, D(2) dopamine receptor; test: Displacement of [3H]spiperone from human dopamine D2long receptor expressed in CHO cells; assay type: cell-based

Sequence of D(3) dopamine receptor (P35462 whole entry): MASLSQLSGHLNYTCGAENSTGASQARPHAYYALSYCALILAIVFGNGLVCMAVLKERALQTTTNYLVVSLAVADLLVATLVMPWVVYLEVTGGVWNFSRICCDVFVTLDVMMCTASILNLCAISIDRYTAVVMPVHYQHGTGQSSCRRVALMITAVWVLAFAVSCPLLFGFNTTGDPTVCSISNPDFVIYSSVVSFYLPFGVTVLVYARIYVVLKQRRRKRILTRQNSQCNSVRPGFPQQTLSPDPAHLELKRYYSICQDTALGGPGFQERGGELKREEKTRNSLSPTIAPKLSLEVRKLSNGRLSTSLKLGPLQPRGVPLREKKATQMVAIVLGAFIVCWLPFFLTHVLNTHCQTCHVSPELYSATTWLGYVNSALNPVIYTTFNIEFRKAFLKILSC
Sequence of D(1A) dopamine receptor (Q95136 whole entry): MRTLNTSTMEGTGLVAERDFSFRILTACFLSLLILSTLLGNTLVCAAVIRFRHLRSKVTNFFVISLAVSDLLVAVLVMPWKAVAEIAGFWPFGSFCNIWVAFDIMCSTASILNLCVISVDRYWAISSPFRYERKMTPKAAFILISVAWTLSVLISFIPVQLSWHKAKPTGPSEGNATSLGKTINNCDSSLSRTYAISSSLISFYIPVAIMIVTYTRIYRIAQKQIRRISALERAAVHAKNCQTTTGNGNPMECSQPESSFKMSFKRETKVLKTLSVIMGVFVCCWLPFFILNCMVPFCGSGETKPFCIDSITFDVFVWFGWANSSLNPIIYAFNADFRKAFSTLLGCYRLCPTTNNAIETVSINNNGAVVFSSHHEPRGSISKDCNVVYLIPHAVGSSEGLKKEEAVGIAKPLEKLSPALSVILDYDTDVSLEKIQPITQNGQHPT
T2 sequence (P14416 whole entry): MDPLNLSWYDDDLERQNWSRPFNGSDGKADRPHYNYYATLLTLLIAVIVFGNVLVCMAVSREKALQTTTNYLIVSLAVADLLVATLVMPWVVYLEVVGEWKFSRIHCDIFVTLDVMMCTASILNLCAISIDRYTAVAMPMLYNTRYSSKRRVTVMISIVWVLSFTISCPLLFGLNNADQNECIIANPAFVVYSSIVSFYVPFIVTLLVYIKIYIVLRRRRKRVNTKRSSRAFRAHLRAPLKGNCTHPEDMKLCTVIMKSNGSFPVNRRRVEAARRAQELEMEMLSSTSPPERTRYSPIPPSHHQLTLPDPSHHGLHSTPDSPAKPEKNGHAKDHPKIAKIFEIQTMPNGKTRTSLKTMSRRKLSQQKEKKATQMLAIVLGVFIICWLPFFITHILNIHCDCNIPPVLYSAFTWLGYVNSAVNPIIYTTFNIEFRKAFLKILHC

Efficacy [1]	Ki (D(3) dopamine receptor)	inhibition [2]	Ki (D(1A) dopamine receptor)	Ki (D(2) dopamine receptor [3])	Ki (D(4) dopamine receptor)	Ki (D(2) dopamine receptor [4])	SMILES
19%	20 nM and 23 nM	Active	1500 nM and 1700 nM	33 nM and 240 nM	2.5 nM and 4.5 nM	55 nM and 350 nM	c1ccc(N2CCN(Cc3cnn(-c4cc5ccc4CCc4ccc(cc4)CC5)c3)CC2)cc1
			440 nM				NCCc1ccc(O)c(O)c1 [DOPAMINE]
40%			1600 nM				c1ccc(N2CCN(Cc3cnn(-c4ccccc4)c3)CC2)cc1
	18 nM		2600 nM	28 nM	45 nM	39 nM	c1ccc(-n2cc(CN3CCN(c4cc5ccc4CCc4ccc(cc4)CC5)CC3)cn2)cc1
